# Data as given in ChEMBL document CHEMBL3763127, “Design, synthesis and biological evaluation of novel asperphenamate derivatives” (Eur J Med Chem, 2016).
# The source made the active and inactive calls. The rule behind the calls is not given here.
# How the values were obtained:
# HeLa [1] = assay: Induction of autophagy in human HeLa cells assessed as increase in autophagosome formation at 20 and 40 uM after 72 hrs by AO staining-based fluorescence microscopic analysis; format: functional, cell-based
# Method in brief: (§1)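 Cells in RPMI 1640/10% FBS were exposed to compound or 0.1% DMSO for 72 h: MCF-7 at 5 and 10 µM, HeLa and BEL-7402 at 20 and 40 µM. They were incubated with […] acridine orange for 15 min, washed with PBS, and acidic vesicles were imaged by inverted fluorescence microscopy.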
# Bel-7402 [2] = assay: Induction of cell cycle arrest in human Bel7402 cells assessed as accumulation at G0/G1 phase at 20 uM after 72 hrs by PI staining-based flow cytometric analysis (reference value: 49.44%); format: functional
# MCF7 [3] = assay: Induction of apoptosis in human MCF7 cells assessed as accumulation at subG1 phase at 10 uM after 24 hrs by PI staining-based flow cytometric analysis (reference value: 2.98%); format: functional
# MCF7 [4] = assay: Induction of cell cycle arrest in human MCF7 cells assessed as accumulation at G2/M phase at 10 uM after 24 hrs by PI staining-based flow cytometric analysis (reference value: 19.85%); format: functional
# MCF7 [5] = assay: Induction of autophagy in human MCF7 cells assessed as increase in autophagosome formation at 5 and 10 uM after 72 hrs by MDC staining-based fluorescence microscopic analysis; format: functional, cell-based
# Bel-7402 [6] = assay: Induction of autophagy in human Bel7402 cells assessed as autophagic cell formation at 40 uM after 72 hrs by MDC staining-based flow cytometric analysis (reference value: 3.94%); format: functional
# Bel-7402 [7] = assay: Induction of apoptosis in human Bel7402 cells assessed as accumulation at subG1 phase at 20 uM after 72 hrs by PI staining-based flow cytometric analysis (reference value: 2.87%); format: functional
# HeLa [8] = assay: Induction of autophagy in human HeLa cells assessed as autophagosome accumulation at 20 uM after 72 hrs by MDC staining-based flow cytometric analysis (reference value: 1.92%); format: functional
# HeLa [9] = assay: Induction of cell cycle arrest in human HeLa cells assessed as accumulation at S phase at 20 uM after 48 hrs by PI staining-based flow cytometric analysis (reference value: 24.17%); format: functional
# MCF7 [10] = assay: Potency index, ratio of IC50 for cisplatin to IC50 for test compound for cytotoxicity against human MCF7 cells; format: functional
# Bel-7402 [11] = assay: Induction of autophagy in human Bel7402 cells assessed as increase in LC3-2 level at 20 and 40 uM after 48 hrs by Western blot analysis; format: functional, cell-based
# Method in brief: (§2)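 Cells were treated with or without compound for 48 h: MCF-7 at 5 and 10 µM, HeLa and BEL-7402 at 20 and 40 µM. Total protein (10 µg) in SDS sample buffer (pH 6.8) was run on 8–15% SDS-PAGE and transferred to PVDF. LC3-I/LC3-II were probed with HRP secondary antibody and ECL detection. The assay was repeated at least three times.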
# MCF7 [12] = assay: Induction of cell cycle arrest in human MCF7 cells assessed as accumulation at S phase at 10 uM after 72 hrs by PI staining-based flow cytometric analysis (reference value: 27.09%); format: functional
# [13] = Cytotoxicity against human Bel7402 cells after 3 days by MTT assay; format: functional, cell-based; conditions: Bel-7402, 72 h
# Method in brief: (§3)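 MCF-7, HeLa and BEL-7402 cells were grown in RPMI 1640 with 10% heat-inactivated FBS, 1 mM glutamine and penicillin/streptomycin at 37 °C under 5% CO2. They were exposed to compound for 3 days, then read by MTT at 570 nm. Viability was taken as treated/control absorbance, and IC50 was derived from it. Values are mean SD of three independent experiments.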
# MCF7 [14] = assay: Induction of cell cycle arrest in human MCF7 cells assessed as accumulation at G2/M phase at 10 uM after 72 hrs by PI staining-based flow cytometric analysis (reference value: 19.85%); format: functional
# MCF7 [15] = assay: Induction of cell cycle arrest in human MCF7 cells assessed as accumulation at G0/G1 phase at 10 uM after 24 hrs by PI staining-based flow cytometric analysis (reference value: 50.76%); format: functional
# HeLa [16] = assay: Induction of cell cycle arrest in human HeLa cells assessed as accumulation at S phase at 20 uM after 72 hrs by PI staining-based flow cytometric analysis (reference value: 24.17%); format: functional
# HeLa [17] = assay: Cytotoxicity against human HeLa cells after 3 days by MTT assay; format: functional, cell-based; conditions: 72 h; method in brief: as §3
# HeLa [18] = assay: Induction of apoptosis in human HeLa cells assessed as accumulation at subG1 phase at 20 uM after 72 hrs by PI staining-based flow cytometric analysis (reference value: 2.89%); format: functional
# MCF7 [19] = assay: Cytotoxicity against human MCF7 cells after 3 days by MTT assay; format: functional, cell-based; conditions: MCF7, 72 h; method in brief: as §3
# MCF7 [20] = assay: Induction of autophagy in human MCF7 cells assessed as increase in autophagosome formation at 5 and 10 uM after 72 hrs by AO staining-based fluorescence microscopic analysis; format: functional, cell-based; method in brief: as §1
# MCF7 [21] = assay: Induction of cell cycle arrest in human MCF7 cells assessed as accumulation at G0/G1 phase at 10 uM after 72 hrs by PI staining-based flow cytometric analysis (reference value: 50.76%); format: functional
# HeLa [22] = assay: Induction of cell cycle arrest in human HeLa cells assessed as accumulation at G2/M phase at 20 uM after 48 hrs by PI staining-based flow cytometric analysis (reference value: 25.44%); format: functional
# MCF7 [23] = assay: Induction of apoptosis in human MCF7 cells assessed as accumulation at subG1 phase at 10 uM after 72 hrs by PI staining-based flow cytometric analysis (reference value: 2.98%); format: functional
# HeLa [24] = assay: Induction of cell cycle arrest in human HeLa cells assessed as accumulation at G0/G1 phase at 20 uM after 72 hrs by PI staining-based flow cytometric analysis (reference value: 45.70%); format: functional
# [25] = Potency index, ratio of IC50 for cisplatin to IC50 for test compound for cytotoxicity against human Bel7402 cells; format: functional, Bel-7402
# Bel-7402 [26] = assay: Induction of cell cycle arrest in human Bel7402 cells assessed as accumulation at S phase at 20 uM after 72 hrs by PI staining-based flow cytometric analysis (reference value: 25.01%); format: functional
# MCF7 [27] = assay: Induction of autophagy in human MCF7 cells assessed as increase in LC3-2 level at 5 to 10 uM after 48 hrs by Western blot analysis; format: functional, cell-based; method in brief: as §2
# HeLa [28] = assay: Induction of cell cycle arrest in human HeLa cells assessed as accumulation at G0/G1 phase at 20 uM after 48 hrs by PI staining-based flow cytometric analysis (reference value: 45.70%); format: functional
# MCF7 [29] = assay: Induction of cell cycle arrest in human MCF7 cells assessed as accumulation at G0/G1 phase at 10 uM after 48 hrs by PI staining-based flow cytometric analysis (reference value: 50.76%); format: functional
# Bel-7402 [30] = assay: Induction of cell cycle arrest in human Bel7402 cells assessed as accumulation at G2/M phase at 20 uM after 48 hrs by PI staining-based flow cytometric analysis (reference value: 22.26%); format: functional
# MCF7 [31] = assay: Induction of cell cycle arrest in human MCF7 cells assessed as accumulation at S phase at 10 uM after 24 hrs by PI staining-based flow cytometric analysis (reference value: 27.09%); format: functional
structure (smiles),measurement,setting,value
Cc1ccc(S(=O)(=O)N[C@H](Cc2ccccc2)C(=O)OC[C@H](Cc2ccccc2)NC(=O)c2ccccc2)cc1,Activity,HeLa [1],Active
same,Activity,Bel-7402 [2],45.89%
same,Activity,MCF7 [3],3.38%
same,Activity,MCF7 [4],19.09%
same,Activity,MCF7 [5],Active
same,Activity,Bel-7402 [6],48.25%
same,Activity,Bel-7402 [7],3.78%
same,Activity,HeLa [8],26.11%
same,Activity,HeLa [9],25.4%
same,Ratio IC50,MCF7 [10],3
same,Activity,Bel-7402 [11],Active
same,Activity,MCF7 [12],28.08%
same,IC50,[13],12.5 µM
same,Activity,MCF7 [14],20.07%
same,Activity,MCF7 [15],52.57%
same,Activity,HeLa [16],25.91%
same,IC50,HeLa [17],16.8 µM
same,Activity,HeLa [18],2.43%
same,IC50,MCF7 [19],5.87 µM
same,Activity,MCF7 [20],Active
same,Activity,MCF7 [21],48.05%
same,Activity,HeLa [22],22.18%
same,Activity,MCF7 [23],3.76%
same,Activity,HeLa [24],48.1%
same,Ratio IC50,[25],1.6
same,Activity,Bel-7402 [26],26.88%
same,Activity,MCF7 [27],Active
same,Activity,HeLa [28],50.15%
same,Activity,MCF7 [29],48.81%
same,Activity,Bel-7402 [30],22.8%
same,Activity,MCF7 [31],24.98%
